Results as given in ChEMBL document CHEMBL1629659, “Bronchopulmonary disposition of micafungin in healthy adult volunteers” (Antimicrob Agents Chemother, 2009).
Numbered stars: 1 amine (or outer) side, 2 acyl side, 3 side chain; on linkers, the order of the positions; unused ones are H or OH. Bridge positions count the residues as written; N and C are the ends. Square brackets hold non-standard residues; d marks the D form. Peptide text beside a SMILES is read from it. * marks the point of attachment. hTyr(3S-OH,4S-OH,3'-OSO3H) = N[C@H](C(=O)O)[C@H](O)[C@@H](O)c1ccc(O)c(OS(=O)(=O)O)c1; Orn(4R-OH,5R-OH) = O=C([C@H](C[C@@H](O)[C@@H](O)N[*:3])N[*:1])[*:2]; Pro(3S-OH,4S-Me) = C[C@H]1CN[C@H](C(=O)O)[C@H]1O; X1 = CCCCCOc1ccc(-c2cc(-c3ccc(C(=O)*)cc3)no2)cc1; Gln(3R-OH) = NC(=O)C[C@@H](O)[C@H](N)C(=O)O; Hyp = O=C(O)[C@@H]1C[C@@H](O)CN1

Assays:
[1] = Cmax in healthy human plasma at 150 mg, iv […]; assay type: ADME, organism-based; set-up: dose 150 mg, route intravenous
How it was run: (§1)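 Fifteen healthy adults received micafungin 150 mg IV, infused over 1 h every 24 h, for three doses. Blood was drawn before the third dose, at end of infusion (1 h), and 4, 12 and 24 h after the third dose. Plasma levels were measured by validated HPLC (linear 0.05–25.0 μg/ml). Parameters came from noncompartmental analysis over the 24-h dosing interval.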

[2] = AUC ( 0 to 24 hrs) in Alveolar macrophage cells of healthy human at 150 mg, iv […]; assay type: ADME, organism-based; set-up: time < 24 hr, dose 150 mg, route intravenous
How it was run: (§2)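 Steady-state ELF and alveolar-cell concentrations were derived by urea dilution from BAL, with one bronchoscopy per subject at 4, 12 or 24 h after the third 150 mg IV dose (five subjects per time). A composite AUC over 0–24 h was calculated across subjects by the trapezoidal rule.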

[3] = Drug concentration in Alveolar macrophage cells of healthy human at 150 mg, iv […] measured after 24 hrs of third postdose by urea dilution method; assay type: ADME, organism-based; settings: read-out: Drug uptake
How it was run: (§3)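 The first aspirate was discarded and the rest pooled. Cells were pelleted and lysed. Drug in BAL fluid and pellet was measured by HPLC. Urea in BAL and plasma was measured by colorimetric enzymatic assay. ELF and alveolar-cell levels were derived by urea dilution.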

[4] = Ratio of Cmax to MEC for Aspergillus; assay type: functional
Aspergillus fumigatus [5] = test: Antimicrobial activity against non-germinated Aspergillus fumigatus conidia; assay type: functional; settings: read-out: MEC
[6] = Penetration ratio, ratio of AUC for human epithelial lining fluid to AUC for human plasma; assay type: ADME; settings: read-out: Ratio AUC
How it was run: (§4)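 Penetration was expressed as composite AUC0-24 in ELF or alveolar cells (urea-dilution-corrected BAL data, trapezoidal rule) divided by plasma AUC0-24 (noncompartmental). Subjects received 150 mg IV daily for three doses.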

[7] = AUC ( 0 to 24 hrs) in healthy human plasma at 150 mg, […]; assay type: ADME, organism-based; set-up: dose 150 mg, time < 24 hr, route intravenous; settings: iv; how it was run: as §1
[8] = Half life in healthy human plasma at 150 mg, iv […]; assay type: ADME, organism-based; how it was run: as §1
Aspergillus fumigatus [9] = test: Antimicrobial activity against germinated Aspergillus fumigatus conidia; assay type: functional; settings: read-out: MEC
[10] = Penetration ratio, ratio of AUC for alveolar macrophage cells of healthy human to AUC for human plasma; assay type: ADME, cell-based; settings: read-out: Ratio AUC; how it was run: as §4
[11] = Drug concentration in Alveolar macrophage cells of healthy human at 150 mg, iv […] measured after 4 hrs of third postdose by urea dilution method; assay type: ADME, organism-based; settings: read-out: Drug uptake; how it was run: as §3
[12] = Drug concentration in Alveolar macrophage cells of healthy human at 150 mg, iv […] measured after 12 hrs of third postdose by urea dilution method; assay type: ADME, organism-based; settings: read-out: Drug uptake; how it was run: as §3
[13] = Volume of distribution in healthy human plasma at 150 mg, iv […]; assay type: ADME, organism-based; how it was run: as §1
[14] = Plasma concentration in healthy human at 150 mg, iv […] measured after 24 hrs of third postdose; assay type: ADME, organism-based
How it was run: (§5)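 Healthy volunteers (n=15) were given 150 mg micafungin IV over 1 h every 24 h for three doses. Plasma was sampled before and after the third dose (0, 1, 4, 12, 24 h). Quantitation used modified, validated HPLC with a standard curve linear over 0.05–25.0 μg/ml. Interday CV was ≤11.3% and intraday CV <18%.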

[15] = Drug concentration in healthy human plasma at 150 mg, iv QD measured after 4 hrs of third postdose by high-pressure liquid chromatography method; settings: read-out: Drug uptake
[16] = Drug concentration in healthy human epithelial lining fluid at 150 mg, iv QD measured after 4 hrs of third postdose by urea dilution method; settings: read-out: Drug uptake
[17] = Clearance at steady state in healthy human plasma at 150 mg, iv […]; assay type: ADME, organism-based; how it was run: as §1
Plasma [18] = test: Plasma protein binding in healthy human; assay type: ADME, cell-free
[19] = Drug concentration in healthy human plasma at 150 mg, iv QD measured after 12 hrs of third postdose by high-pressure liquid chromatography method; settings: read-out: Drug uptake
[20] = Drug concentration in healthy human plasma at 150 mg, iv QD measured after 24 hrs of third postdose by high-pressure liquid chromatography method; settings: read-out: Drug uptake
[21] = Drug concentration in healthy human epithelial lining fluid at 150 mg, iv QD measured after 12 hrs of third postdose by urea dilution method; settings: read-out: Drug uptake
Plasma [22] = test: Plasma concentration in healthy human at 150 mg, iv […] measured before third dose; assay type: ADME, organism-based; settings: in vivo; how it was run: as §5
[23] = Drug concentration in healthy human epithelial lining fluid at 150 mg, iv […] measured after 24 hrs of third postdose by urea dilution method; assay type: ADME, organism-based; settings: read-out: Drug uptake; how it was run: as §3
[24] = AUC ( 0 to 24 hrs) in healthy human epithelial lining fluid at 150 mg, iv […]; assay type: ADME, organism-based; set-up: dose 150 mg, time < 24 hr, route intravenous; how it was run: as §2

`CCCCCOc1ccc(-c2cc(-c3ccc(C(=O)N[C@H]4C[C@@H](O)[C@@H](O)NC(=O)[C@@H]5[C@@H](O)[C@@H](C)CN5C(=O)[C@H]([C@H](O)CC(N)=O)NC(=O)[C@H]([C@H](O)[C@@H](O)c5ccc(O)c(OS(=O)(=O)O)c5)NC(=O)[C@@H]5C[C@@H](O)CN5C(=O)[C@H]([C@@H](C)O)NC4=O)cc3)no2)cc1` [MICAFUNGIN] (X1-[Orn(4R-OH,5R-OH)]T[Hyp][hTyr(3S-OH,4S-OH,3'-OSO3H)][Gln(3R-OH)][Pro(3S-OH,4S-Me)]; lactam 1-C) showed a Cmax [1] of 19100 ng/mL, an AUC at 24 h [2] of 234 µg·h/mL and a concentration at 24 h [3] of 14600 ng/mL. For the same compound, the Ratio [4] was 10, the minimal effective concentration (Aspergillus fumigatus [5]) was 0.06 µg/mL and the Kp [6] was 5. The AUC at 24 h [7] was 220 µg·h/mL, the half-life [8] was 14.7 h and the minimal effective concentration (Aspergillus fumigatus [9]) was 0.25 µg/mL. For the same compound, the Kp [10] was 106, the concentration at 4 h [11] was 10400 ng/mL and the concentration at 12 h [12] was 8400 ng/mL. For the same compound, the Vd [13] was 15 L, the concentration at 24 h [14] was 4670 ng/mL and the concentration at 4 h [15] was 14800 ng/mL. It also gave a concentration at 4 h [16] of 520 ng/mL, a clearance [17] of 11.7 mL/min and a PPB (Plasma [18]) of 99%. For the same compound, the concentration at 12 h [19] was 7400 ng/mL, the concentration at 24 h [20] was 4800 ng/mL and the concentration at 12 h [21] was 440 ng/mL. It also gave a Cp (Plasma [22]) of 4280 ng/mL, a concentration at 24 h [23] of 430 ng/mL and an AUC at 24 h [24] of 10.2 µg·h/mL.
